# Bioassay records: PubChem, The Scripps Research Institute Molecular Screening Center
# M5 PAM: CHRM5 positive allosteric modulation | P08912 | actives 0.3% (n = 360,000) | CHO-K1 hM5, Fluo-8 calcium, ACh EC20 PAM; 0% = ACh EC20, 100% = ACh EC100 | activation, % at 3 µM;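 active = activation above the run cutoff, the mean activation of all test compounds plus 3 SD, cut at about 18% in these data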
#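 Assay system: CHO-K1 hM5 cells. Also added: acetylcholine at EC20 concentration, added after compound. Dosing: 3 µM, single dose. Times: compound preincubation 140 s before EC20 acetylcholine addition. Signal: Fluo-8 calcium fluorescence. Measure: % activation relative to EC20 and EC100 ACh responses. Repeats: singlicate, one well per test compound.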
# M4 PAM: CHRM4 positive allosteric modulation. CHO-K1 hM4/Gqi5, Fluo-8 calcium fluorescence, ACh EC20; 0% = ACh EC20, 100% = maximal ACh. AID 624126. actives 0.4% (n = 360,000). P08173. activation, % at 3 µM;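 active = activation above its plate's cutoff, the mean activation of sample wells plus 3 SD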
# Target sequence (P08173 whole entry, looked up): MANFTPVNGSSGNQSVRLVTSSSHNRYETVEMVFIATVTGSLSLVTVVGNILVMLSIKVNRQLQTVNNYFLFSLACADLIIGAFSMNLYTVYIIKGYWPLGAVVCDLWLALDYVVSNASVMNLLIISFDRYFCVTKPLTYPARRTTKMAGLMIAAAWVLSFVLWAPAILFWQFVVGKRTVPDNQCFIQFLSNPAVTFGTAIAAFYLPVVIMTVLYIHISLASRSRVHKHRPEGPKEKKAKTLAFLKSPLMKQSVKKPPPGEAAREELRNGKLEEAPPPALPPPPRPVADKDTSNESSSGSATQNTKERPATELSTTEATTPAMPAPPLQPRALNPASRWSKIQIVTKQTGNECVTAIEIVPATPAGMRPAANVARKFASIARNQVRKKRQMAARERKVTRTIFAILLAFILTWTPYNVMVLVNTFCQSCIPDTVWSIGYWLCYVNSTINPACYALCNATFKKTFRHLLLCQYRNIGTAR
# CHRM4 antagonist: blocks acetylcholine activation of human M4 receptor | inhibition, % at 3 µM | CHO-hM4 cells, ACh EC80, Fluo-8 calcium fluorescence | actives 0.73% (n = 360,000) | P08173;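 active = inhibition above its plate's cutoff, the mean inhibition of sample wells plus 3 SD, cut at about 27% in these data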;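 also: 0% = acetylcholine EC80 with DMSO and 100% = DMSO without agonist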
# M4 ag: CHRM4 agonism in calcium assay; P08173; CHO-K1 hM4/Gqi5, Fluo-8 calcium fluorescence; vehicle 0%, full acetylcholine response 100%; activation, % at 3 µM; actives 0.14% (n = 360,000); AID 624127;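 active = activation above the run mean over all test wells plus 3 SD, cut at about 32% in these data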;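 also: peak over basal fluorescence ratio per well then scaled between controls; 0% = DMSO wells and 100% = acetylcholine at EC100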
# M5 antag: blocks acetylcholine activation of human M5 receptor; P08912; inhibition, % at 3 µM; CHO-hM5 cells, Fluo-8 calcium fluorescence, ACh EC80; actives 0.59% (n = 360,000);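 active = inhibition above a per-plate cutoff, the mean of that plate's test compounds plus 3 SD, cut at about 27% in these data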;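 also: 0% = acetylcholine EC80 with DMSO and 100% = DMSO without agonist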
# M5 ag: agonists of human muscarinic M5 receptor (CHRM5) | AID 624037 | actives 0.19% (n = 360,000) | CHO-K1 hM5 cells, Fluo-8 calcium fluorescence; 0% DMSO wells, 100% maximal acetylcholine response | activation, % at 3 µM;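 active = activation above the run's mean over test compounds plus 3 SD, cut at about 23% in these data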;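 also: signal is peak over basal fluorescence ratio across the kinetic read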
# Numbers without * were called inactive. Most compounds without a hit are left out; they make up all but 1.8% or so of the library.
SMILES,M5 PAM,M4 PAM,CHRM4 antagonist,M4 ag,M5 antag,M5 ag
O=C(CCNC(=O)c1ccc([N+](=O)[O-])cc1)Oc1ccc(F)c(F)c1,-12,-5,1,1,11,-7
CCC(C)(C)NC(=O)C1CCN(S(=O)(=O)c2cccs2)CC1,-14,-9,2,20,33*,-1
Cc1ccc(S(=O)(=O)N2[C@@H](c3ccc(Br)cc3)C(C(=O)O)=CC[C@H]2c2ccc3c(c2)OCO3)cc1,-4,3,-3,1,6,0
CC(C)NC(=O)CN1CCN(C(=O)c2ccc3oc(CCCc4ccccc4)nc3c2)CC1,3,23*,-4,3,6,-3
CCOC(=O)c1cc(NC(=O)c2ccccc2)c(=O)n2c1oc1ccccc12,-3,4,-4,2,-2,-6
O=C(NCC1OCCCN1S(=O)(=O)c1ccc(F)cc1)C(=O)NC1CCCC1 (centres undefined),-2,-2,-2,2,5,-3
COCCNc1nnc(SCC(=O)NNC(=O)c2ccccc2)s1,1,19*,-13,4,-13,-6
C[C@H](CO)N1C[C@H](C)[C@@H](CN(C)S(=O)(=O)c2cccs2)Oc2ccc(NS(=O)(=O)c3cn(C)cn3)cc2C1=O,0,-1,9,1,13,-2
COc1ccccc1NC(=O)COC(=O)C1=NN(c2ccccc2)C(=O)CC1,19*,16,-1,1,-3,3
CCN(CC)S(=O)(=O)c1ccc(NC(=O)c2cc(-c3cccs3)nc3ccccc23)cc1,-10,-2,0,6,17,-1
O=C(NNC(=S)NC(=O)C12CC3CC(CC(C3)C1)C2)c1ccncc1,-16,-29,12,76*,12,28*
N#CC(C#N)=C1C=CC=CN1/C(=C\c1ccco1)C(=O)c1ccc(Br)cc1,-8,-14,69*,6,25,-5
CN(C(=O)CSc1nc2ccccc2c(=O)n1-c1ccc(F)cc1)C1CCS(=O)(=O)C1 (centres undefined),3,4,-2,2,2,0
CN(CCOc1ccc(Cl)cc1)C(=O)c1cc(-c2ccco2)nc2ccccc12,-26,-10,19,22,28*,2
COc1ccc(C(=O)NC2CC2)cc1OC1CCN(Cc2ccc(F)cc2Cl)CC1,-7,-4,-9,3,5,-6
Cc1cccc(S(=O)Cc2ccc(C(=O)N3CCN(C(=O)c4ccco4)CC3)o2)c1 (centres undefined),22*,1,-17,4,-8,3
O=C(CN1CCCC1=O)NC1CCCc2c1cnn2-c1cc(F)cc(F)c1 (centres undefined),19*,3,-4,1,-7,4
Nc1[nH]n2c(=O)cc(-c3ccccc3)nc2c1N=Nc1ccc(S(N)(=O)=O)cc1,19*,18,-2,1,13,10
CCN(CC)CCNc1nc2c(c(=O)[nH]c(=O)n2C)n1CC(O)COc1ccc(Cl)cc1Cl (centres undefined),3,-6,11,0,4,-6
O=C(NCc1ccccc1)C1=C[C@@H](c2coc3ccccc3c2=O)C[C@@H](OCCCCO)O1,-9,-11,3,6,28*,-4
O=C1c2ccccc2[C@@H]2C[C@@H](O)[C@H](Nc3ccccc3-c3ccccc3)CCN12,0,-7,-2,5,-11,4
Nn1c(SCC(=O)Nc2ccccc2C(F)(F)F)nncc1=O,4,0,0,1,-13,-1
CCNc1nc(NC(C)(C)C)nc(N2CCCCC2)n1,-22,-21,45*,2,61*,-10
CN(C)Cc1cn(CC[C@@H]2CC[C@@H](NC(=O)Nc3ccccc3F)[C@@H](CO)O2)nn1,10,0,7,1,-7,0
CC(NC(=O)/C(C#N)=C/c1ccc(C(=O)O)cc1)c1ccccc1 (centres undefined),18,7,-17,0,-8,0
COCCCN(C(C)=O)c1nc(-c2ccccc2)cs1,4,44*,-21,2,-8,-4
O=C(NCCc1c[nH]c2ccccc12)C1CCC(=O)N(CCc2cccc(F)c2)C1 (centres undefined),0,3,-16,2,-3,1
O=C(NCc1ccncc1)Nc1cccc(Cl)c1,2,1,-7,1,-5,-7
CCCc1cc(=O)[nH]c(SCC(=O)N(C)CC(=O)Nc2ccc(C)cc2)n1,23*,26*,-17,1,-4,-3
